Tested on: not listed separately
Experiment: (§1) Agonist activity at human alpha1L-adrenoceptor expressed in CHO cells co-expressing CRELD1alpha assessed as induction of calcium mobilization after 60 mins by fluorometric imaging plate reader assay
Assay type: cell-based
Details: 1 h
In short: (§2)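 CHO cells (α1L-dominant) expressing human α1A-AR plus human CRELD1α were plated and grown overnight at 37°C under CO2. Cells were loaded with Calcium 5 indicator dye for 60 min at 37°C, then calcium influx was read by FLIPR. Activity is expressed as EC50 relative to the noradrenaline EC50.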

Compound	EC50
NC[C@H](O)c1ccc(O)c(O)c1	1.02 µM

Tested on: CHO
Experiment: as §1
Assay type: cell-based
Details: not given
In short: as §2

Compound	Activity
Cc1c(CC2=NCCN2)cccc1C(C)C	36%
Cc1ccc(Cl)cc1CC1=NCCN1	0%

Species: Rattus norvegicus
Experiment: Agonist activity at alpha1L-adrenoceptor in Wistar rat isolated bladder neck assessed as induction of muscle contraction
Details: not given
In short: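 Male Wistar rats anaesthetised with sodium pentobarbital (50 mg/kg) and killed. Bladder neck was isolated and cleaned in modified Krebs-Henseleit solution gassed with 95% O2/5% CO2. Strips were mounted in organ baths of the same solution at 37°C. Contraction was recorded across increasing doses, with noradrenaline as reference agonist.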

Compound	Activity
CC(C)c1cc(Cl)cc2c1NCCC2C1=NCCN1 (stereo not given)	Dose-dependent effect

Tested on: CHO
Experiment: Agonist activity at human alpha1L-adrenoceptor expressed in CHO cells co-expressing CRELD1alpha assessed as induction of calcium mobilization after 60 mins by fluorometric imaging plate reader assay relative to control noradrenaline
Assay type: cell-based
Details: not given
In short: as §2

Compound	Ratio
CC(C)c1cc(Cl)cc2c1NCCC2C1=NCCN1 (stereo not given)	0.0028
Clc1cc(CC2=NCCN2)c2c(c1)C1(CCC2)CC1	0.025
CC(C)c1cc(Cl)cc2c1CCCC2C1=NCCN1 (stereo not given)	0.024
CC(C)c1cc(Cl)cc2c1OCCC2C1=NCCN1 (stereo not given)	0.014
CC1(C)CCc2c(CC3=NCCN3)cc(Cl)cc21	0.12
Cc1c(CC2=NCCN2)cc(Cl)cc1C(C)C	0.043
CC1CCCc2c(CC3=NCCN3)cc(Cl)cc21 (stereo not given)	0.063
CC1(C)CCCc2c(CC3=NCCN3)cc(Cl)cc21	0.028
CC(C)c1cc(Cl)cc(CC2=NCCN2)c1	0.52
Clc1cc(CC2=NCCN2)c2c(c1)C1(CCO2)CC1	0.088
CC(C)c1cc(Cl)cc2c1CCC2C1=NCCN1 (stereo not given)	0.08

Source: ChEMBL document CHEMBL3600326, “Discovery of potent α1L-adrenoceptor agonists: Design and synthesis of bicyclic derivatives” (Bioorg Med Chem Lett, 2015)
